Data: ChEMBL document CHEMBL1275300, “Synthesis and antituberculosis activity of some new pyridazine derivatives. Part II” (Eur J Med Chem, 2010)
≈ marks a conversion by molar mass, not a printed value.

What follows are compounds tested on Mycobacterium tuberculosis (assay: Antimicrobial activity against Mycobacterium tuberculosis H37Rv ATCC 27294 by microplate alamar blue assay).
Format: functional, organism-based
How it was run: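 M. tuberculosis H37Rv (ATCC 27294) grown in BACTEC 12B medium and tested by microplate Alamar Blue assay. Compounds were dissolved in DMSO, diluted with distilled water, and tested as ten 2-fold dilutions. Read-out was fluorescence. IC90 is the concentration giving 90% fluorescence reduction versus controls; IC50 is defined the same way at 50%.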

`CCOC(=O)Cn1nc(-c2ccc(C)cc2)ccc1=O` and `COC(=O)Cn1nc(-c2ccc(C)cc2)ccc1=O` cannot be ordered by IC50: greater than 100 µg/mL for the first, greater than 100 µg/mL for the second.

`C=CCn1nc(-c2ccc(Br)cc2)ccc1=O` and `C=CCn1nc(-c2ccc(Cl)cc2)ccc1=O` are within 1.5-fold of each other in IC50: 37.8 µg/mL (≈ 130 µM) for the first, 36.6 µg/mL (≈ 148 µM) for the second.

`C=CCn1nc(-c2ccc(C)cc2)ccc1=O` and `C#CCn1nc(-c2ccc(C)cc2)ccc1=O` are within 1.5-fold of each other in IC50: 60.7 µg/mL (≈ 268 µM) for the first, 63.7 µg/mL (≈ 284 µM) for the second.

Compared with `C#CCn1nc(-c2ccc(Cl)cc2)ccc1=O`, `C#CCn1nc(-c2ccc(Br)cc2)ccc1=O` is 2.8-fold higher in IC50: 34.7 µg/mL (≈ 142 µM) for the first, 97.8 µg/mL (≈ 338 µM) for the second.

First: COC(=O)Cn1nc(-c2ccc(Cl)cc2)ccc1=O
Second: CCOC(=O)Cn1nc(-c2ccc(Cl)cc2)ccc1=O
The IC50 of the first is lower: 94.2 µg/mL (≈ 338 µM) for the first, greater than 100 µg/mL for the second.

Going from `COC(=O)Cn1nc(-c2ccc(Br)cc2)ccc1=O` to `CCOC(=O)Cn1nc(-c2ccc(Br)cc2)ccc1=O`, the IC50 rises from 73.2 µg/mL (≈ 227 µM) to greater than 100 µg/mL.

`NC(=O)Cn1nc(-c2ccc(Cl)cc2)ccc1=O` and `NC(=O)Cn1nc(-c2ccc(Br)cc2)ccc1=O` cannot be ordered by IC50: greater than 100 µg/mL for the first, greater than 100 µg/mL for the second.

Going from `Cc1ccc(-c2ccc(=O)n(CC(N)=O)n2)cc1` to `CCOC(=O)C(C)n1nc(-c2ccc(C)cc2)ccc1=O` (stereo unspecified), the IC50 falls from greater than 100 µg/mL to 64.9 µg/mL (≈ 227 µM).

`CCOC(=O)C(C)n1nc(-c2ccc(Cl)cc2)ccc1=O` (stereo unspecified) and `CCOC(=O)C(C)n1nc(-c2ccc(Br)cc2)ccc1=O` (stereo unspecified) are within 1.5-fold of each other in IC50: 28.6 µg/mL (≈ 93.2 µM) for the first, 26.8 µg/mL (≈ 76.5 µM) for the second.

`CCOC(=O)Cn1nc(-c2ccc(C)cc2)ccc1=O` and `COC(=O)Cn1nc(-c2ccc(C)cc2)ccc1=O` cannot be ordered by IC90: greater than 100 µg/mL for the first, greater than 100 µg/mL for the second.

`C=CCn1nc(-c2ccc(Br)cc2)ccc1=O` and `C=CCn1nc(-c2ccc(Cl)cc2)ccc1=O` are within 1.5-fold of each other in IC90: 46.8 µg/mL (≈ 161 µM) for the first, 61.6 µg/mL (≈ 250 µM) for the second.

`C=CCn1nc(-c2ccc(C)cc2)ccc1=O` and `C#CCn1nc(-c2ccc(C)cc2)ccc1=O` are within 1.5-fold of each other in IC90: 76.5 µg/mL (≈ 338 µM) for the first, 89.2 µg/mL (≈ 398 µM) for the second.

`C#CCn1nc(-c2ccc(Cl)cc2)ccc1=O` and `C#CCn1nc(-c2ccc(Br)cc2)ccc1=O` cannot be ordered by IC90: greater than 100 µg/mL for the first, greater than 100 µg/mL for the second.

`COC(=O)Cn1nc(-c2ccc(Cl)cc2)ccc1=O` and `CCOC(=O)Cn1nc(-c2ccc(Cl)cc2)ccc1=O` cannot be ordered by IC90: greater than 100 µg/mL for the first, greater than 100 µg/mL for the second.

`COC(=O)Cn1nc(-c2ccc(Br)cc2)ccc1=O` and `CCOC(=O)Cn1nc(-c2ccc(Br)cc2)ccc1=O` cannot be ordered by IC90: greater than 100 µg/mL for the first, greater than 100 µg/mL for the second.

`NC(=O)Cn1nc(-c2ccc(Cl)cc2)ccc1=O` and `NC(=O)Cn1nc(-c2ccc(Br)cc2)ccc1=O` cannot be ordered by IC90: greater than 100 µg/mL for the first, greater than 100 µg/mL for the second.

Going from `Cc1ccc(-c2ccc(=O)n(CC(N)=O)n2)cc1` to `CCOC(=O)C(C)n1nc(-c2ccc(C)cc2)ccc1=O` (stereo unspecified), the IC90 falls from greater than 100 µg/mL to 84 µg/mL (≈ 293 µM).

`CCOC(=O)C(C)n1nc(-c2ccc(Cl)cc2)ccc1=O` (stereo unspecified) and `CCOC(=O)C(C)n1nc(-c2ccc(Br)cc2)ccc1=O` (stereo unspecified) are within 1.5-fold of each other in IC90: 46 µg/mL (≈ 150 µM) for the first, 47.5 µg/mL (≈ 135 µM) for the second.
